Assay results reported in ChEMBL document CHEMBL4680142, “Thiazolidine-2,4-dione-based irreversible allosteric IKK-β kinase inhibitors: Optimization into in vivo active anti-inflammatory agents” (Eur J Med Chem, 2020).

Columns and labels:
[1] = target: T1, Inhibitor of nuclear factor kappa-B kinase subunit beta (Homo sapiens, UniProt O14920); experiment: Allosteric inhibition of IKKbeta (unknown origin) using 5FAM-GRHDSGLDSMK-NH2 as substrate pretreated for 10 mins followed measured after 2 hrs by TR-FRET assay
T1 sequence (O14920 whole entry): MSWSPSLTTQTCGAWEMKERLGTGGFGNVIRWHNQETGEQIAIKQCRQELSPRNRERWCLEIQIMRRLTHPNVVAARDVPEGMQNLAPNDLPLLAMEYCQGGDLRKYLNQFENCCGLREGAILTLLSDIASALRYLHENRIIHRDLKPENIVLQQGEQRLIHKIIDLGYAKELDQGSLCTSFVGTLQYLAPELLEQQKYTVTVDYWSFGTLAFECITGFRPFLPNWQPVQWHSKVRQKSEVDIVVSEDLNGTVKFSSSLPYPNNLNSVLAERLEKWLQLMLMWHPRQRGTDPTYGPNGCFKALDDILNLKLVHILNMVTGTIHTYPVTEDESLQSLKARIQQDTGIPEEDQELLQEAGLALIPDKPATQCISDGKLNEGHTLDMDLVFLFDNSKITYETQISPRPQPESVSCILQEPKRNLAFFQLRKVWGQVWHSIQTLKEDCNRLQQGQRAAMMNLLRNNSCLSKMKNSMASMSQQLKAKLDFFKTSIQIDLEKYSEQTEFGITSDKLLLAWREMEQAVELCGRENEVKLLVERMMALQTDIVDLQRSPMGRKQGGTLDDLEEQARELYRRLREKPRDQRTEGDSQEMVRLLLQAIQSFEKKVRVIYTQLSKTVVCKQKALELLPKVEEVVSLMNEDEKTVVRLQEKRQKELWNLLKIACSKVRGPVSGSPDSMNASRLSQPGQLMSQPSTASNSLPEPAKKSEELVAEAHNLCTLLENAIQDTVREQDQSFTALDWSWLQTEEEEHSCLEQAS
Method in brief: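 Enzyme: 0.5 µg/mL IKK2, in 10 mM Tris-HCl pH 7.2, 10 mM MgCl2, 0.05% NaN3, 1 mM DTT, 0.01% Tween-20. Compound at 10 µM pre-incubated 10 min, then 1 µM 5-FAM IκBα peptide and 3 µM ATP added. Reaction 2 h at room temperature. IMAP binding reagent/terbium detection mix added 15 h before reading. TR-FRET read with 340 nm excitation, emission 495/520 nm. Percent inhibition or IC50 derived.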

[2] = target: T2, Inhibitor of nuclear factor kappa-B kinase subunit beta (Homo sapiens) (UniProt O14920); experiment: Allosteric inhibition of IKKbeta (unknown origin) using 5FAM-GRHDSGLDSMK-NH2 as substrate at 0.001 to 30 uM pretreated for 10 mins followed by substrate addition measured immediately by TR-FRET assay; settings: filed as negative allosteric modulator, dose 0.001-30 µM
T2 sequence (whole entry): T1 sequence (O14920 whole entry)
Method in brief: (§1)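 IKK2 (0.5 µg/mL) in 10 mM Tris-HCl pH 7.2, 10 mM MgCl2, 0.05% NaN3, 1 mM DTT, 0.01% Tween-20, room temperature. Compound (30 to 0.001 µM, ten roughly three-fold dilutions) preincubated 10 min with enzyme. Reaction started with 1 µM 5FAM-IκBα peptide and 3 µM ATP, run 0, 20, 40 or 60 min. IMAP binding reagent/terbium donor detection, TR-FRET read at 495/520 nm. Kobs fitted against concentration by nonlinear regression.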

[3] = target: T2, Inhibitor of nuclear factor kappa-B kinase subunit beta (Homo sapiens); experiment: Allosteric inhibition of IKKbeta (unknown origin) at 0.001 to 30 uM using 5FAM-GRHDSGLDSMK-NH2 as substrate incubated for 10 mins followed by substrate addition and measured after 40 mins by TR-FRET assay relative to control; settings: filed as negative allosteric modulator, dose 0.001-30 µM, time 50.0 min; method in brief: as §1
[4] = target: T1, Inhibitor of nuclear factor kappa-B kinase subunit beta; experiment: Allosteric inhibition of IKKbeta (unknown origin) using 5FAM-GRHDSGLDSMK-NH2 as substrate incubated for 10 mins followed by substrate addition and measured immediately by TR-FRET assay
Method in brief: (§2)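 Kinetic IMAP TR-FRET run with 0.5 µg/mL IKK2 in 10 mM Tris-HCl pH 7.2, 10 mM MgCl2, 0.05% NaN3, 1 mM DTT, 0.01% Tween-20. Compound (ten doses, 30 to 0.001 µM) pre-incubated with enzyme 10 min, then 1 µM IκBα-derived substrate and 3 µM ATP added. Room temperature. Reactions run 0, 20, 40 or 60 min. Ten-point curves fitted by nonlinear regression.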

[5] = target: T1, Inhibitor of nuclear factor kappa-B kinase subunit beta; experiment: Allosteric inhibition of IKKbeta (unknown origin) using 5FAM-GRHDSGLDSMK-NH2 as substrate incubated for 10 mins followed by substrate addition and measured after 20 mins by TR-FRET assay; method in brief: as §2
[6] = target: T1, Inhibitor of nuclear factor kappa-B kinase subunit beta; experiment: Allosteric inhibition of IKKbeta (unknown origin) using 5FAM-GRHDSGLDSMK-NH2 as substrate incubated for 10 mins followed by substrate addition and measured after 40 mins by TR-FRET assay; method in brief: as §2
RAW264.7 [7] = experiment: Cytotoxicity against mouse RAW264.7 cells assessed as reduction in cell viability incubated for 24 hrs in presence of LPS by MTT assay; assay type: cell-based; settings: RAW264.7, 24 h
Method in brief: (§3)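 MTT viability in RAW 264.7 cells seeded at 1×10^5 cells/mL and incubated overnight. Compounds added with or without LPS (1 µg/mL) for 24 h. MTT for 4 h at 37 °C, formazan dissolved in DMSO, absorbance read at 540 nm. IC80 is the concentration reducing viability to 80% with LPS.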

RAW264.7 [8] = experiment: Antiinflammatory activity against mouse RAW264.7 cells assessed as reduction in LPS-induced PGE2 level incubated for 1 hr followed by LPS stimulation and measured after 24 hrs by ELISA; assay type: functional, cell-based
Method in brief: (§4)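 RAW 264.7 cells (DMEM, 10% FBS, 37 °C, 5% CO2) plated at 2×10^5 cells/mL and left overnight. Compounds (0.1, 1, 10 µM) or NS-398 given for 1 h, then LPS 10 ng/mL for 24 h. Culture medium assayed by ELISA: competitive colorimetric for PGE2/TNF-α, mouse DuoSet for TNF-α/IL-6. IC50 is the concentration lowering the mediator to 50%.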

RAW264.7 [9] = experiment: Antiinflammatory activity against mouse RAW264.7 cells assessed as reduction in LPS-induced TNF-alpha level at 10 uM incubated for 1 hr followed by LPS stimulation and measured after 24 hrs by ELISA relative to control; assay type: functional; settings: time 25 hrs; method in brief: as §4
[10] = Effect on NO production in non-stimulated mouse RAW264.7 cells at 10 uM after 24 hrs by Griess reagent based assay; settings: raw264.7, 24 h
RAW264.7 [11] = experiment: Cytotoxicity against mouse RAW264.7 cells assessed as reduction in cell viability at 6 uM incubated for 24 hrs by MTT assay; assay type: cell-based; settings: raw264.7, 24 h; method in brief: as §3
[12] = Metabolic stability in rat plasma assessed as parent compound remaining at 1 uM measured upto 2 hrs by LC-MS/MS analysis; assay type: ADME, cell-free; settings: read-out: Stabilty
Method in brief: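 Rat plasma incubated with 1 µM compound at 37 °C for 0, 15, 30, 60 and 120 min. After separation, remaining compound quantified by LC-MS/MS as % remaining.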

[13] = Cytotoxicity against non-stimulated mouse RAW264.7 cells upto 10 uM after 24 hrs by MTT assay; settings: raw264.7, 24 h

Row | SMILES | IC50 [1] [nM] | inhibition [2] [%] | inhibition [3] [%] | IC50 [4] [nM] | IC50 [5] [nM] | IC50 [6] [nM] | IC80 (RAW264.7 [7]) [nM] | IC50 (RAW264.7 [8]) [nM] | inhibition at 10 µM (RAW264.7 [9]) [%] | Activity [10] | Activity (RAW264.7 [11]) | remaining at 2 h, 1 µM [12] [%] | Activity [13]
1 | CN1CCN(CCCOc2ccc(N3C(=O)S/C(=C\c4ccc(Oc5ccc(C#N)cc5)cc4)C3=O)cc2)CC1 | 200 | -9.33 | -4.47 | 575 | 347 | 251 | > 10000 | 9830 | 80 | Non-Toxic | Non-Toxic | 73.6 | Non-Toxic
2 | CN1CCN(CCCCCOc2cccc(N3C(=O)S/C(=C\c4ccc(Oc5ccc([N+](=O)[O-])cc5)cc4)C3=O)c2)CC1 | 220 | -5.63 | -8.33 | 347 | 245 | 219 | > 10000 | > 10000 | 84 | Non-Toxic | Non-Toxic | 83.3 | Non-Toxic
